L major viab – Leishmania major promastigote growth inhibition; Leishmania major promastigotes, resazurin fluorescence viability; inhibition, % at 10 µM; actives 9% (n = 200,000); AID 1063; in the data active = inhibition above about 50%;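 also: promastigotes grown with compound for 44 hours at 28 °C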
Lipid droplet – hepatic lipid droplet formation modulation | AID 1656 | AML12 mouse hepatocytes, oleate lipid droplets, BODIPY imaging | actives 0.4% (n = 240,000) | inhibition, % at 6.5 µM;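 active = lipid droplet intensity inhibited by at least 50%, with more than 500 cells counted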
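Technique: fluorescence imaging, 20x objective, two fields per well / Assay system: AML12 hepatocytes (mouse) / Measure: % inhibition of lipid droplet signal / Doses: 6.5 µM single-point dosing / Incubation: overnight exposure / Reagent: 100 µM oleic acid challenge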
DTT redox prof – compounds producing H2O2 with reducing agent – biochemical, NIH compound library profiling, artefact control for MLSCN library redox annotation, primary screen; DTT-dependent redox cycling H2O2, phenol red/HRP absorbance; 100% = 100 µM peroxide control, 0% = buffer; activation, % at 10 µM; actives 0.03% (n = 200,000);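 active = activation of at least 50% relative to the plate's high and low controls in the primary single-dose screen; inactive = activation below 50%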;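 also: compound incubated with DTT at 0.8 mM final as the reducing agent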
T cruzi inh – blocks replication of Trypanosoma cruzi. inhibition, % (no concentration beside the values). actives 1.4% (n = 300,000). T. cruzi beta-gal in NIH3T3, luminescence, 90 h;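 active = mean inhibition across valid replicates above about 55%, limit read from the data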;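 also: signal also drops with host cell toxicity which is not excluded here; 0% = plate median of DMSO wells and 100% = zero luminescence signal; higher percent means less beta-gal luminescence so fewer parasites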
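Assay system: NIH/3T3 host cells with β-galactosidase reporter T. cruzi; input: 5,000 host fibroblasts per well; compound: single 50 nL compound addition per well in DMSO; timing: ≥90 h infection period, 3 h prior cell attachment; measured by: GalScreen β-gal luminescence, detergent lysis, 60 min; evaluation: percent inhibition of parasite-derived β-gal signal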
MPTP block – blocks calcium-induced mitochondrial swelling | AID 602449 | isolated mouse mitochondria, Ca2+ swelling absorbance, 30 min | inhibition, % at 10 µM | actives 1.4% (n = 360,000);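 active = inhibition of 50% or more, scaled per plate between neutral and stimulator controls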;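 also: 0% = DMSO wells given calcium and 100% = 1 mM EGTA wells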
Numbers without * were called inactive; . = no result shown; ! = not confirmed by another sample. Shown is part of a subset that was picked to be rich in hits.

SMILES	L major viab	Lipid droplet	DTT redox prof	T cruzi inh	MPTP block
O=C(CN1CCCC1)Nc1ccc(Oc2ccc(NC(=O)CN3CCCC3)cc2)cc1	78.9*	.	0.3	39.4	-3.3
Cc1cc(C)c2c(N)c(C(=O)c3ccccc3)sc2n1	.	-9.3	.	66.3*	1.0
COc1cc(C(=O)NC(=S)Nc2ccc3[nH]c(=O)[nH]c3c2)cc(OC)c1OC	.	0.5	.	-27.1	-2.3
O=C(c1cccc(F)c1)N1CCC(N2CCCCCC2)CC1	87.4*	.	0.1	23.9	-0.5
O=C(CN1CCC(C(O)(c2ccccc2)c2ccccc2)CC1)Nc1ccccc1	24.5	.	-2.8	17.0	2.7
O=C(c1ccc(-c2ccccc2)cc1)C1CCCN(Cc2ccncc2)C1 (centres undefined)	93.4*	2.9	-0.3	54.8*	2.0
O=C(C1CCCN(S(=O)(=O)c2cccs2)C1)N1CCc2ccccc2C1 (centres undefined)	4.3	-9.0	1.9	.	0.0
O=C(N/N=C/c1sc2ccccc2c1O)c1ccccc1	97.9*	0.5	0.0	20.8	24.3
CCOC(=O)N1CCN(S(=O)(=O)c2ccc(C(=O)Nc3ccc4c(c3)C(=O)NC4=O)cc2)CC1	55.6*	6.7	0.1	-1.0	1.6
CC1CCN(CCCNC(=O)COc2cc(=O)n(C)c3ccccc23)CC1	3.5	.	-0.1	2.6	-0.6
COc1cccc(/C=N/Nc2nc(Nc3ccccc3)nc(-n3nc(C)cc3C)n2)c1O	100.5*	33.1	-0.1	45.1	10.5
c1ccc(-c2cccc(-c3ccccn3)n2)nc1	100.3*	.	1.8	51.8	1.8
Cc1nn(-c2ccc(Cl)cc2)c(Cl)c1/C=N/NC(=O)c1ccc(NS(=O)(=O)c2cccs2)cc1	.	.	.	27.9	3.2
CC(C)c1nc2ccc(NC(=O)C3CCCCC3)cc2[nH]1	4.9	5.6	0.3	.	-0.3
CC(=O)NC(=S)Nc1ccccc1C(=O)NC1CCCCC1	19.2	1.4	-0.3	-7.2	-0.5
Nc1nc2c(s1)CCCCCCCCCC2	.	-10.3	.	3.8	2.6
C[C@H]1CN([C@@H](C)CO)C(=O)CCCn2cc(nn2)CO[C@@H]1CN(C)C(=O)Nc1ccc2c(c1)OCO2	.	.	.	.	-2.1
Cn1cc(CN2CCCC(C(=O)c3cccs3)C2)c(-c2cccc(Cl)c2)n1 (centres undefined)	62.5*	-8.9	0.2	-3.6	0.7
CC1CCCCN1S(=O)(=O)c1ccc(C(=O)Nc2ccccc2-c2nc3ccccc3s2)cc1 (centres undefined)	0.9	-13.0	2.6	-5.3	-1.3
Nc1c2ccccc2nc2ccccc12	.	-84.6	.	69.2*!	-1.5
O=C(COc1ccc(/C=N/NC(=O)c2cc3ccccc3o2)cc1Cl)Nc1ccccc1	-3.7	3.2	-3.6	72.7*	-0.3
COc1ccc(Nc2c3c(nc4ccccc24)CCC3)cc1	.	-12.9	.	29.0	2.1
COc1ccc(C2=Nc3ccc(C)cc3C(c3ccccc3)N2CC(=O)NN)cc1 (centres undefined)	-2.0	4.6	-0.5	-18.0	-2.1
COc1cccc(-c2cc(NC(C)=O)c3ncc(-c4ccc(OC)c(OC)c4)n3c2)c1	.	.	.	.	0.1
CCN(CC)CCCN1C=C2C(=O)C(C)(OC(=O)CCc3ccccc3)C(=O)C=C2C=C1c1ccc(C#N)cc1 (centres undefined)	.	-3.0	.	-1.3	-1.5
SMILES	L major viab	Lipid droplet	DTT redox prof	T cruzi inh	MPTP block
Cc1ccc(C(=O)Nc2nc(-c3ccccn3)cs2)s1	.	.	.	.	-2.6
CNC(=O)c1nnsc1S(=O)(=O)c1ccc(Cl)cc1	59.0*	-0.9	0.7	59.6*	-0.9
O=c1c(Cl)cc(Cl)nn1-c1ccccc1	70.5*	8.1	0.3	10.7	-6.7
Cc1ncc(CO)c(/C=N/NC(=O)c2ccoc2C)c1O	.	.	.	.	1.5
Cc1cc(O)ccc1N=Cc1c(C(F)(F)F)[nH][nH]c1=O	51.9*	15.6	-0.9	-4.1	2.2
CCN(CC)c1nc(-c2ccccn2)nc(-c2ccccc2)c1C#N	70.5*	19.8	-0.9	57.9*	-0.1
CCOC(=O)C1CCN(CCC(=O)Nc2ccc(C)c(C)c2)CC1	88.1*	28.4	-0.2	.	-0.6
COc1cccc(/C=N/NC(=O)c2cc(C34CC5CC(CC(C5)C3)C4)[nH]n2)c1	88.9*	-21.4	2.0	-12.0	-4.5
CC(C)CC(C(=O)NC1CCCCC1)N(Cc1ccccc1)C(=O)c1snc(C(N)=O)c1N (centres undefined)	.	-7.5	.	-2.6	1.0
COc1ccc(-c2nc(CN3CCCCC3c3nccn3C)c(C)o2)c(C)c1C (centres undefined)	96.5*	-7.6	-0.1	11.9	-4.1
N#C/C(=N\Nc1ccccc1)C(=N)N1CCOCC1	-6.7	-5.9	0.1	-5.9	-6.1
O=C(/C=C\c1ccccc1[N+](=O)[O-])Nc1ccccc1	-5.2	12.7	0.7	10.4	1.0
Cc1ccc(Cl)cc1NC(C#N)c1ccccc1 (centres undefined)	.	0.7	.	3.0	1.2
C/C(=N/NC(=O)c1cc(C)[nH]n1)c1ccco1	.	23.5	.	-22.8	0.7
CCC(C)C(=O)N1CCc2cc(-c3csc(N)n3)ccc21 (centres undefined)	0.2	.	-0.6	15.5	-1.2
c1ccc(OCc2noc(CN3CCC(C4CCCCC4)C3)n2)cc1 (centres undefined)	54.5*	13.6	-0.9	53.6	0.8
O=C(c1ccc2ccccc2c1)N1CCN(c2ccc(C(F)(F)F)cn2)CC1	98.1*	-6.5	0.2	-3.9	2.4
Cc1ccccc1OCC(=O)Nc1ccc2[nH]ncc2c1	.	-1.0	.	2.2	3.7
CCn1c(SCC(=O)N2CC(C)OC(C)C2)nc2c([nH]c3ccccc32)c1=O (centres undefined)	.	-26.9	.	9.0	0.0
COc1cc(OC)c(C2C=CC(=O)CC2)c(OC)c1 (centres undefined)	.	.	.	.	1.0
Cc1ccc2[nH]c(=O)c(CN(CCCN(C)C)C(=O)Nc3ccc(Cl)cc3)cc2c1	90.2*	-1.7	0.0	27.2	-0.5
C/C(=N\Nc1nc(N2CCCCC2)nc(N2CCOCC2)n1)c1cccs1	10.0	1.9	-0.2	7.5	-0.4
Cc1ccc(NC(=O)NCc2nc3ccccc3n2C)cc1	.	-2.3	.	-10.6	-1.8
CC(C)(C)OC(=O)N1CCCC(C(=O)Nc2ccc(C(=O)N3CCOCC3)cc2)C1 (centres undefined)	.	.	.	.	-1.4
CCCCNC(=O)Nc1ncn[nH]1	.	4.4	.	-9.6	-0.8
COC(=O)c1c(C)[nH]c(C)c1-c1ccc(C)cc1	93.6*	3.3	0.1	21.4	-3.5
CC(C)Cn1c(N)c(C(=O)NCC2CCCO2)c2nc3ccccc3nc21 (centres undefined)	58.7*	.	-0.7	8.3	-0.1
COc1ccc(OCC(O)CN2CCN(Cc3ccc4c(c3)OCO4)CC2)cc1 (centres undefined)	99.0*	-10.5	0.3	26.0	0.2
Cc1cccc(CCNC(=O)c2nnc(Cc3ccc(Cl)cc3)o2)c1	-7.8	-11.7	0.8	2.7	-1.1

Screening results (PubChem BioAssay)
